# According to paper PMC3619423 (Experimental eye research, 2013):
# “Also recorded” adds a separate entry of the source. No end group written: not given here.
# How the values were obtained:
# [1] = test system: peptidase-rich fraction of bovine lens extract
# [2] = test system: bovine lens protease-rich fraction; experiment: Hydrolysis of MCA-62-70 substrate by lens protease in the presence of inhibitors; format: biochemical; conditions: for inhibition of MCA-62-70 hydrolysis: pre-incubated 30 min at 37 °C
# [3] = test system: bovine lens extracts (outer cortical, inner cortical, nuclear); experiment: MCA-62-70 hydrolytic activity in regions of bovine lens; format: biochemical; conditions: 1 mg protein extract, 37 °C
# Method in brief: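 Decapsulated bovine lenses stirred at 4 °C in 50 mM sodium phosphate, 150 mM NaCl, pH 7.2, dissolving outer cortex (about a third of wet weight), then inner cortex (about a third); remaining nucleus homogenised. Each fraction centrifuged 30,000 × g, 30 min; supernatant (1 mg protein) incubated with 25 μg MCA-62-70, 2 h, 37 °C; fluorescence read before and after (ex 326, em 398 nm).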
# [4] = test system: human lens extracts (cortical, nuclear); experiment: MCA-62-70 hydrolytic activity in human lenses of different age; format: biochemical; conditions: for total protease activity (MCA-62-70 hydrolyzed): water-soluble proteins
# Method in brief: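 Cortical and nuclear regions of frozen young, middle-aged and old human lenses separated by dissection; water-soluble extracts (1 mg protein) incubated with 25 μg MCA-62-70 substrate, 2 h, 37 °C. Fluorescence read before and after (ex 326, em 398 nm). Amount hydrolysed taken from a standard curve of trypsin-digested substrate; average ± SE of four independent experiments; one-way ANOVA with Tukey's test.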
# [5] = test system: Arg-MCA hydrolyzing activity (aminopeptidase activity); experiment: Arg-MCA hydrolysis; format: biochemical, bovine
# protease-rich human = conditions: 37 °C, up to 5 h
# [6] = bovine lens extract containing 5 mg protein; conditions: 37 °C, up to 16 h
# [7] = bovine, 37 °C
compound,measurement,setting,value
"RPPGFSPFR [bradykinin, Bradykinin]",hydrolysis after 2 h,[1],complete hydrolysis
same,slowing of hydrolysis rate versus peptide incubated alone,[1],40%
"O=C(O)CN(CCOCCOCCN(CC(=O)O)CC(=O)O)CC(=O)O [EGTA, ethylene glycol tetraacetic acid]",inhibition of MCA-62-70 hydrolysis,[2]; concentration not given,50%
MCA-SEVRSDRD[Lys(Dnp)]RR-NH2 [MCA-62-70],enzymatic activity (MCA-62-70 hydrolysis),[3]; bovine lens inner cortex,0.10 ± 0.01 nmoles/hr/mg protein
same,enzymatic activity (MCA-62-70 hydrolysis),[3]; bovine lens nuclear region,0.04 ± 0.003 nmoles/hr/mg protein
same,enzymatic activity (MCA-62-70 hydrolysis),[3]; bovine lens outer cortical region,0.58 ± 0.04 nmoles/hr/mg protein
same,share of total lens enzymatic activity in the cortical region,"[4]; human lens cortical region, all age groups",~90%
same,total protease activity (MCA-62-70 hydrolyzed),[4]; middle-aged (40 ± 2 years) human lenses,7.26 ± 0.83 n moles/h
same,total protease activity (MCA-62-70 hydrolyzed),[4]; older (60 ± 2 years) human lenses,5.49 ± 0.29 nmol/h
same,total protease activity (MCA-62-70 hydrolyzed),[4]; young (20 ± 2 years) human lenses,8.84 ± 0.96 nmol/h
"O=C(O)CN(CCN(CC(=O)O)CC(=O)O)CC(=O)O [EDTA, ethylene diamine tetraacetic acid]",inhibition of MCA-62-70 hydrolysis,[2]; concentration not given,50%
"α-crystallin: bovine lens α-crystallin, molecular chaperone protein added to the peptidase incubations",increase of Arg-MCA hydrolysis by peptidase-rich bovine lens fraction,"[5]; addition of 12.5 nmoles α-crystallin, data not shown",~4 fold
MCA-SEVRSDRD[Lys(Dnp)]RR-NH2,fragment found,protease-rich human,"MCA-62-68 (MCA-SEVRSDR); also recorded: MCA-62-65 (MCA-SEVR); also recorded: MCA-62-66 (MCA-SEVRS), major"
"O=c1oc(Cl)c(Cl)c2ccccc12 [3,4-DCI]",inhibition of MCA-62-70 hydrolysis,[2]; 500 μM,up to 85%
Succinyl-DVKHFSPEDK-Biotin,fragment found,[6],"αA-76-78; also recorded: αA-76-80; also recorded: αA-76-82, major"
Succinyl-ISEVRSDRDK-Biotin,fragment found,[6],αA-61-65; also recorded: αA-61-66
"CC(C)C[C@H](NC(=O)[C@@H](O)[C@H](N)Cc1ccccc1)C(=O)O [Bestatin, reference compound]",inhibition of Arg-MCA hydrolyzing activity (aminopeptidase activity),[5]; protease preparation treated with bestatin,complete inhibition
SDRDKFVIFLDVKHF,not cleaved,[7],αA-66-80 was not hydrolyzed
NC(=O)CI [Iodoacetamide],Relative activity (%),[2],97%
